The text below walks through data of ChEMBL document CHEMBL3259817, “N-carbamidoyl-4-((3-ethyl-2,4,4-trimethylcyclohexyl)methyl)benzamide enhances staurosporine cytotoxic effects likely inhibiting the protective action of Magmas toward cell apoptosis” (J Med Chem, 2014).

Active and inactive are the calls of the source. The calls are words filed in the database; no cut-off is given here.

The subject of data set [1] is TT. The data set is described as follows: Effect on total TIM16 protein level in human TT cells at 10 uM after 24 hrs by Western blotting analysis in presence of staurosporine. In kind it is functional, cell-based. Put shortly:
(§1)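 TT cells treated 24 h with 10 μM compound alone or with 50 nM staurosporine, then lysed in RIPA buffer on ice 30 min and centrifuged; protein by BCA. Lysates run on 10% SDS-PAGE, blotted to nitrocellulose, probed with rabbit anti-Tim 16 (1:1000), HRP anti-rabbit IgG (1:5000), ECL detection; stripped and reprobed for β-actin loading control.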

In data set [2] the test system is TT. The experiment in a line: Induction of apoptosis in human TT cells assessed as caspase 3/7 activation at 10 uM after 72 hrs by luminescence assay relative to control. In kind it is functional. Put shortly: (§2)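 TT cells (2 × 10^4/well) exposed 72 h to compound, treatment renewed every 24 h; vehicle 0.1% DMSO. Caspase-Glo 3/7 reagent added at room temperature, plates shaken 30 s, incubated 1 h, luminescence (RLU) read. Mean ± SE percent RLU vs vehicle control; three independent experiments in six replicates.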

For data set [3], the system named is TT. The experiment in a line: Potentiation of staurosporine-induced apoptosis in human TT cells assessed as caspase 3/7 activation at 5 uM after 72 hrs by ATPlite assay relative to control. As to conditions: in the assay text read “Caspase-Glo 3/7 assay” for “ATPlite assay”. In kind it is functional. Put shortly:
(§3)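 TT cells (2 × 10^4/well) given 5 or 10 μM compound alone or with 50 nM staurosporine, renewed every 24 h, for 72 h. Caspase 3/7 activity by Caspase-Glo 3/7: reagent added at room temperature, 30 s shake, 1 h incubation, luminescence read. Mean ± SE percent RLU vs vehicle control, three experiments in six replicates.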

Data set [4] concerns TT. The data set is described as follows: Potentiation of staurosporine-induced cytotoxicity against human TT cells assessed as reduction in cell viability at 5 to 10 uM after 72 hrs by ATPlite assay. In kind it is functional, cell-based. Put shortly: (§4)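 Cells seeded at 2 × 10^4/well, given 5 or 10 μM compound alone or combined with 50 nM staurosporine, treatments renewed every 24 h for 72 h; vehicle 0.1% DMSO. ATPlite luminescence (RLU) read-out, expressed as mean ± SE percent of vehicle-treated control; three independent experiments, six replicates each.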

Data set [5] concerns TT. The experiment in a line: Induction of apoptosis in human TT cells assessed as decrease in mitochondrial membrane potential at 10 uM by JC-1 staining-based fluorescence microscopic analysis. It is filed as functional, cell-based. Put shortly:
(§5)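 TT cells treated with 5 or 10 μM compound, 50 nM staurosporine, or the combination. Mitochondrial membrane potential assessed with JC-1 dye, 30 min at 37 °C, by fluorescence microscopy; red aggregate fluorescence indicates retained potential, green monomer fluorescence a fall in potential.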

The subject of data set [6] is TT. The data set is described as follows: Cytotoxicity against human TT cells assessed as reduction in cell viability at 5 uM after 72 hrs by ATPlite assay. It is filed as functional, cell-based. Put shortly:
(§6)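 TT or MCF12A cells seeded at 2 × 10^4/well, exposed to compound for 72 h with treatment renewed every 24 h; vehicle control 0.1% DMSO. Viable cell number read by ATPlite luminescence (RLU). Results are mean ± SE percent RLU vs vehicle-treated control from three independent experiments in six replicates.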

The test system of data set [7] is TT. The experiment in a line: Effect on total TIM16 protein level in human TT cells at 10 uM after 24 hrs by Western blotting analysis. It is filed as functional, cell-based. Put shortly: as §1
For data set [8], the system named is TT. The data set is described as follows: Potentiation of staurosporine-induced apoptosis in human TT cells assessed as decrease in mitochondrial membrane potential at 10 uM by JC-1 staining-based fluorescence microscopic analysis. It is filed as functional, cell-based. Put shortly: as §5
Data set [9] deals with TT. The experiment in a line: Potentiation of staurosporine-induced apoptosis in human TT cells assessed as caspase 3/7 activation at 10 uM after 72 hrs by ATPlite assay relative to control. In kind it is functional. As to conditions: in the assay text read “Caspase-Glo 3/7 assay” for “ATPlite assay”. Put shortly: as §3
Data set [10] has as its system TT. The data set is described as follows: Cytotoxicity against human TT cells assessed as reduction in cell viability at 10 uM after 72 hrs by ATPlite assay relative to control. In kind it is functional. Put shortly: as §6
Data set [11] relates to TT. The experiment in a line: Induction of apoptosis in human TT cells assessed as caspase 3/7 activation at 5 uM after 72 hrs by luminescence assay. It is filed as functional, cell-based. Put shortly:
as §2

For data set [12], the system named is TT. The experiment in a line: Cytotoxicity against human TT cells assessed as reduction in cell viability at 1 to 10 uM after 72 hrs by ATPlite assay. In kind it is functional, cell-based. Put shortly: as §6
Data set [13] relates to TT. The experiment in a line: Potentiation of staurosporine-induced apoptosis in human TT cells assessed as caspase 3/7 activation at 5 to 10 uM after 72 hrs by ATPlite assay relative to control. It is filed as functional, cell-based. As to conditions: in the assay text read “Caspase-Glo 3/7 assay” for “ATPlite assay”. Put shortly:
as §3

Data set [14] deals with TT. The experiment in a line: Induction of apoptosis in human TT cells assessed as caspase 3/7 activation at 1 to 10 uM after 72 hrs by luminescence assay. In kind it is functional, cell-based. An outline of the steps:
as §2

Data set [15] concerns TT. The data set is described as follows: Potentiation of staurosporine-induced cytotoxicity against human TT cells assessed as reduction in cell viability at 5 uM after 72 hrs by ATPlite assay relative to control. It is filed as functional. Put shortly: as §4
Data set [16] can be described thus: Cytotoxicity against human MCF12A cells assessed as reduction in cell viability at 5 to 10 uM after 72 hrs by ATPlite assay. In kind it is cell-based. As to conditions: mcf-12a. Put shortly: as §6
A short description of data set [17]: Potentiation of staurosporine-induced cytotoxicity against human MCF12A cells assessed as reduction in cell viability at 5 to 10 uM after 72 hrs by ATPlite assay. In kind it is cell-based. The following applies: mcf-12a. An outline of the steps: as §4
Data set [18] has as its system TT. The data set is described as follows: Potentiation of staurosporine-induced cytotoxicity against human TT cells assessed as reduction in cell viability at 10 uM after 72 hrs by ATPlite assay relative to control. It is filed as functional. An outline of the steps: as §4

Consider `CCC1=C(C)/C(=C/c2ccc(C(=O)NC(=N)N)cc2)CCC1(C)C`, for which the result with TT [1], in the data set with TT [5], in the data set with TT [6], in the data set with TT [7] and with TT [11] was inactive. For the same molecule, the Activity is 300% with TT [2], 40% with TT [3], 400% with TT [9] and 70% in the data set on TT [10]. The result with TT [4] and with TT [8] was Active.

As to `CCC1=C(C)/C(=C/c2ccc(C(N)=O)cc2)CCC1(C)C`, the result with TT [1], in the data set with TT [12], with TT [13], in the data set with TT [14] and with TT [7] was inactive.

`CCC1=C(C)/C(=C/c2ccc(C(=O)NC(N)=O)cc2)CCC1(C)C`: the outcome in the data set on TT [1], in the data set with TT [12], with TT [13], with TT [14] and in the data set on TT [7] was inactive.

As to `CCC1C(C)C(Cc2ccc(C(=O)NC(=N)N)cc2)CCC1(C)C` (stereo not drawn), the outcome with TT [1], in the data set on TT [12], in the data set on TT [14] and with TT [7] was inactive. Also, the Activity with TT [3] is 140%; in the data set on TT [15], 12%; in data set [16], “Non-toxic”; in [17], “Non-toxic”; in the data set with TT [18], 20%; with TT [9], 330%. The outcome with TT [5] and in the data set on TT [8] was Active.

Take `CCC1=C(C)/C(=C/c2ccc(C(=O)O)cc2)CCC1(C)C`: the outcome with TT [1], with TT [12], in the data set on TT [13], in the data set on TT [14] and in the data set on TT [7] was inactive.
